High-throughput results as filed in PubChem.
Rows were chosen to be rich in hits. Some 2.3% of all compounds tested hit in one or more screens of this group.
Myeloid diff 2: induction of myeloid progenitor differentiation, primary screen, cell-based, flow cytometry, MLPCN library. calls only at 10 µM. actives 1% (n = 360,000). AID 624256, 2012. ER-HoxA9 myeloid progenitors, lysozyme-GFP differentiation;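 active means normalized GFP-positive differentiation at or above the plate's own cutoff, the solvent-only control mean plus 3 SD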;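 further: cells exposed to compound for four days before flow analysis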
HNF4A DNA FP: change in binding of human HNF4A to DNA, primary screen, biochemical, fluorescence polarization, FITC-DNA. Hepatocyte nuclear factor 4-alpha (Homo sapiens), P41235. 1 h. actives 0.3% (n = 360,000). activity change, % at 10 µM; in the data active means activity change above about 30%, passing the limit was not always enough
TPT1 inhibitor: Candida albicans TPT1 enzyme inhibitors, primary screen, biochemical, fluorescence polarization; tRNA 2'-phosphotransferase TPT1 (Candida albicans SC5314); actives 0.81% (n = 300,000); AID 1962, 2009; inhibition, % at 5 µM; recombinant caTPT1, FP RNA substrate dephosphorylation;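 active means inhibition above the mean of all tested compounds plus 3 SD, set per screening campaign, cut at about 24% in these data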
CSN deneddyl inh: inhibitors of CSN-mediated cullin deneddylation, primary screen, biochemical, fluorescence polarization, uHTS; COP9 signalosome complex subunit 5 (Homo sapiens), Q92905; Purified CSN, SCF-Nedd8-OG deneddylation; inhibition, % at 12.5 µM; actives 0.38% (n = 360,000); AID 651999, 2013;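 active means pattern-corrected inhibition above about 35%, with an unprinted fluorescence ratio check between 0.5 and 1.5, limit read from the data, passing the limit was not always enough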
Target sequence (Q92905 whole entry, looked up, one chain of several): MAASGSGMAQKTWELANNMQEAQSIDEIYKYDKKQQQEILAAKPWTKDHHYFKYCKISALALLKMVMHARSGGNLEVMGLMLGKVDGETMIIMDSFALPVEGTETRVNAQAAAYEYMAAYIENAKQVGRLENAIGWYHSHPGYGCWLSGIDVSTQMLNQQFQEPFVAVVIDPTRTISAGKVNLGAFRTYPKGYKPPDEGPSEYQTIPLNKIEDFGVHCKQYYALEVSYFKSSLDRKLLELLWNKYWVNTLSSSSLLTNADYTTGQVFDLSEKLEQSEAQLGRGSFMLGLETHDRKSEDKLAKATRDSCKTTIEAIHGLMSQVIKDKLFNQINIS
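Material: human Csn5 produced in HEK293T cells; Input: enzyme 0.24 nM; Reagent: SCFSkp2-Nedd8OG substrate at 10 nM final; Dosing: 12.5 µM compound; Incubation: 90 min reaction at room temperature; Detection: fluorescence polarization of the substrate; Evaluation: % inhibition of substrate cleavage by Csn5; Control set: substrate-only high control, full reaction low control.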
Rpn11 block: Rpn11 (PSMD14) deubiquitinase inhibitors, primary screen, biochemical, fluorescence polarization, uHTS; human 26S proteasome, Ub4-pepOG fluorescence polarization; 20S core pre-blocked with epoxomicin; inhibition, % at 20 µM; actives 0.59% (n = 360,000);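 active means inhibition at 20 µM, scaled to each plate's controls, above about 33%, limit read from the data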
Target sequence (O00487 whole entry, looked up): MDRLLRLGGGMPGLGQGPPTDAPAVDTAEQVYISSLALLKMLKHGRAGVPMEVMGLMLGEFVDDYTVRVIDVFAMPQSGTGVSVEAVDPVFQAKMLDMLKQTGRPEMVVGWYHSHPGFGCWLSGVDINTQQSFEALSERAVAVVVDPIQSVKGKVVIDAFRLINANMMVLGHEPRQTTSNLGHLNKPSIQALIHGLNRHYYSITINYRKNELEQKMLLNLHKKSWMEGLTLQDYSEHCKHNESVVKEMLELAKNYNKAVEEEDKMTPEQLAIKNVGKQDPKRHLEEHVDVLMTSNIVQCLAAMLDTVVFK
Large screens that a line does not name were inactive; ! = not active in a repeat.

CCOc1ccccc1N(CC)C(=O)c1cc2c(s1)-c1ccccc1S(=O)(=O)C2	none (no result: TPT1 inhibitor)
CCCn1nnnc1NCc1ccccc1Cl	none
COc1ccc(S(=O)(=O)c2ccc(O)cc2)cc1	none
O=C(NC(=S)NNC(=O)c1cnccn1)c1ccc(Cl)cc1	Myeloid diff 2 active
CCCC[C@@H]1CNCCN1CCc1cccc(F)c1	none
C[C@@H]1CN([C@@H](C)CO)C(=O)CCCn2cc(nn2)CO[C@H]1CN(C)S(=O)(=O)c1ccccc1F	none (no result: TPT1 inhibitor)
COc1ccc(-c2cc3ccccc3n2CC(O)Cn2nc(C)cc2C)cc1 (stereo unspecified)	none
O=C(CNC(=O)c1ccco1)N=Nc1c(O)[nH]c2ccc(Br)cc12	Myeloid diff 2 active
CCSc1nnc(NC(=O)CSc2sc3c(O)cc(=O)[nH]c3c2C#N)s1	Rpn11 block 58.6 (no result: Myeloid diff 2)
c1cc2c3c(cccc3c1)NC1(CCCCC1)N2	HNF4A DNA FP 44.2
CC1(C)C=C2C(=NN(c3ccccc3)C(N)=C2C#N)CO1	Myeloid diff 2 active
O=C(OCCN1C(=O)c2ccccc2C1=O)c1cc(S(=O)(=O)N2CCOCC2)ccc1Cl	none
CC(=O)Nc1ccc(S(=O)(=O)NNC(=S)NCc2ccco2)cc1	Myeloid diff 2 active
CCn1cc(C(=O)NCC(OC)OC)c(=O)c2cc(S(=O)(=O)N3CCC(C)CC3)ccc21	Myeloid diff 2 active
N#CC(c1ccc(O)cc1)N1CCN(C(C#N)c2ccc(O)cc2)CC1 (stereo unspecified)	none (no result: TPT1 inhibitor)
Cc1cc(C)c2nc(NNC(=O)c3ccc(S(=O)(=O)N4CCc5ccccc5C4)cc3)sc2c1	none
Cc1cccc(C)c1NC(=O)C(c1ccncc1)N1CCN(CCN(C)C)CC1 (stereo unspecified)	none (no result: TPT1 inhibitor, Rpn11 block)
CC(C)(C)OC(=O)[C@H](Cc1ccccc1)NC(=O)c1[nH]cnc1C(=O)N[C@@H](Cc1ccccc1)C(=O)OCc1ccccc1	none
CCNC(=S)N1CCNC(=O)C1CC(=O)OC (stereo unspecified)	CSN deneddyl inh 80.7
Cc1ccc(N(C(=O)CNC(=O)c2ccco2)C(C(=O)NC2CCCCC2)c2ccncc2)c(C)c1 (stereo unspecified)	none
Cc1ccc(S(=O)(=O)N(C)c2ccc(C(=O)Nc3ccccc3C(=O)N3CCOCC3)cc2)cc1	none
Cc1ccccc1S(=O)(=O)N(C)C[C@H]1OCc2cnnn2CCCC(=O)N([C@H](C)CO)C[C@H]1C	Myeloid diff 2 active (no result: TPT1 inhibitor)
CCOC(=O)c1cnc2c(C)cccc2c1NCc1ccco1	Myeloid diff 2 active
CC(=O)Nc1cc(NC(C)=O)cc(C(=O)OCC(=O)c2ccc3c(c2)NC(=O)CO3)c1	none (no result: Myeloid diff 2)
CCOc1ccccc1C(=O)Nc1ccc(S(=O)(=O)N2CCN(C)CC2)cc1	none (no result: TPT1 inhibitor)
O=C(COc1ccccc1)Nc1nc2cc3c(cc2s1)OCO3	none
c1ccc(-c2csc3nnc(SCc4ccc5c(c4)OCO5)n23)cc1	Myeloid diff 2 active
Cc1ccccc1NC(=O)COC(=O)c1ccc(S(=O)(=O)N2CCCC2)cc1	Myeloid diff 2 active (no result: TPT1 inhibitor)
Cc1cc(C)c(NC(=O)C2CCCN2CCO)c(C)c1 (stereo unspecified)	Myeloid diff 2 active
COc1ccc2cc(C(=O)Nc3ccc(F)cc3)sc(=O)c2c1OC	CSN deneddyl inh 40.8
CC(C)n1cc(-c2nc(C(=O)NN)cs2)c(=O)n(Cc2ccccc2)c1=O	Myeloid diff 2 active
N#Cc1ccc(NC(=O)Cn2cnc(S(=O)(=O)N3CCCC3)c2)cc1	Myeloid diff 2 inconclusive
CC(C)c1ccccc1NC(=O)Nc1nnc([C@H]2C[C@H](O)[C@@H](CO)O2)s1	none (no result: TPT1 inhibitor)
CCOc1ccc(-n2c(SCC(=O)Nc3ccc(CC)cc3)nc3n[nH]c(C)c3c2=N)cc1	Myeloid diff 2 active
O=C(c1ccco1)N1CCN(Cc2nnnn2C2CCCCC2)CC1	none
CC(C)Cc1ccc(C(C)C(N)=NCCc2ccccc2)cc1 (stereo unspecified)	none (no result: TPT1 inhibitor)
O=C(NCCCN1CCOCC1)c1ccc(Sc2ccc(Br)cc2)c([N+](=O)[O-])c1	Myeloid diff 2 active
COc1cc(/C=C(\NC(=O)c2ccccc2)C(=O)N2CC3CC(C2)c2cccc(=O)n2C3)cc(OC)c1OC (stereo unspecified)	none
N[C@@H](Cc1cc(I)c(Oc2ccc(O)c(I)c2)c(I)c1)C(=O)O	Rpn11 block 58.7!
Cc1cc2c(SCc3ccccc3Cl)nc(N)nc2nc1C	Myeloid diff 2 active (not shown: TPT1 inhibitor, Rpn11 block)
Cn1c(/C=C/c2ccccc2)nc2ccccc2c1=O	none
CCOc1ccc(CCN2C(=S)N([C@@H](Cc3ccc(O)cc3)CN3CCCC3CN3C(=S)NC[C@@H]3Cc3ccc(O)cc3)C[C@@H]2CC(C)C)cc1 (stereo partly specified)	none (no result: TPT1 inhibitor)
COC(=O)C1(C)COP(=O)(Nc2ccc(OC)cc2)OC1 (stereo unspecified)	none (no result: TPT1 inhibitor)
COc1ccc(N/N=C(/C)c2cnnc(-c3ccccc3)n2)cc1	HNF4A DNA FP 46.2 (not shown: Rpn11 block)
CCN(CC)C(=O)C1=C(C)N(Cc2ccc(F)cc2)C(=O)C(CC(=O)NCCCN(C)C)C1 (stereo unspecified)	none (no result: TPT1 inhibitor)
c1cncc(-c2csc(-c3cccnc3)n2)c1	none
COc1ccc(-c2nnn(CC(=O)N(Cc3cccs3)C(C)C(=O)NC3CCCC3)n2)cc1OC (stereo unspecified)	Myeloid diff 2 active
Cc1ccc(N2C(=O)N(CC(=O)Nc3ccc(F)c(F)c3)C(=O)C2C)cc1 (stereo unspecified)	none
COc1ccc(-c2cc(NC=O)c3ncc(-c4cccc(C(=O)NCCN(C)C)c4)n3c2)cc1	Myeloid diff 2 active (no result: TPT1 inhibitor)
COc1ccc(-c2sc3ccc(OC)cc3c2-c2ccc(OC)nc2)cc1	none (no result: TPT1 inhibitor)
CCCCN1CC(O)=C(c2nc3ccccc3s2)C1=N	none
COc1ccccc1-c1nnc(SCC(=O)Nc2ccc(Cl)cc2Cl)o1	none
CC(OC(=O)c1ccc(S(C)(=O)=O)c([N+](=O)[O-])c1)C(=O)NC1C2CC3CC(C2)CC1C3 (stereo unspecified)	Myeloid diff 2 inconclusive (no result: TPT1 inhibitor)
Nn1c(SCC(=O)Nc2c(F)cc(F)cc2Br)nnc1C1CCCCC1	CSN deneddyl inh 107.6
CC[C@@H](C)[C@H](CN[C@H](CNC)C(C)C)NC[C@@H](C)c1ccc(CC(C)C)cc1	Myeloid diff 2 active
Cc1ccc(C)n1-c1sc2c(c1C(=O)O)CCCC2	CSN deneddyl inh 38.7
Cc1ccc(OCC(=O)c2cc(C)n(-c3cc(C)on3)c2C)c([N+](=O)[O-])n1	Myeloid diff 2 active (no result: TPT1 inhibitor)
COC(=O)c1ccc(N2NC(=O)/C(=C/c3ccc(-c4ccc(Cl)c(C(=O)O)c4)o3)C2=O)cc1	none (no result: TPT1 inhibitor)
